High-throughput results deposited in PubChem BioAssay by Broad Institute.
Most compounds without a hit are left out; they make up all but 5.8% or so of the library.
Pf Dd2 growth – inhibitors of Plasmodium falciparum Dd2 growth | P. falciparum Dd2 growth, SYBR Green, 72 h; stronger effect = lower value | activity change, % at 10 µM | 94,000 tested, 2.3% active | AID 1159554; in the data active = activity change below about -80%
IDH1 R132H inh – IDH1 R132H (human) inhibition; O75874; IDH1 R132H reductase, diaphorase/resazurin fluorescence, 60 min; inhibition, % at 10 µM; 70,000 tested, 0.18% active; in the data active = inhibition above about 34%;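 also: 0% = DMSO and 100% = no enzyme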
Target sequence (O75874 whole entry R132H): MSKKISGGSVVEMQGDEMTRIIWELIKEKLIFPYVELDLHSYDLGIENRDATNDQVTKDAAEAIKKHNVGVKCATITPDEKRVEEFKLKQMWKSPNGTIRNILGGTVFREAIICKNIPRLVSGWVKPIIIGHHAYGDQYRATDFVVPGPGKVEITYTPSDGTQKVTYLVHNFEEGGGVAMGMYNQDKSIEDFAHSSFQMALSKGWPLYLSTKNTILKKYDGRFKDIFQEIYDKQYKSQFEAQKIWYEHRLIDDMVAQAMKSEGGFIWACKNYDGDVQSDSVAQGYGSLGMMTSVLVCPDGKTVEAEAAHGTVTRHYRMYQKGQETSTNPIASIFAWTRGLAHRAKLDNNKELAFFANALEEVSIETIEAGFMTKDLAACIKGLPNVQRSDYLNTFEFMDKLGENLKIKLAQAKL
Tcruzi prolif – inhibitors of T. cruzi proliferation. T. cruzi beta-gal in NIH3T3, GalScreen luminescence, 90 h. inhibition, % at 8.34 µM. 77,000 tested, 5.9% active. AID 624255;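 active = mean inhibition above about 93%, with at least 55% of replicates each passing it, limit read from the data, passing the limit was not always enough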
GASC1 inh – blocks human GASC-1 (KDM4C) demethylase activity | Q9H3R0 | inhibition, % at 12.5 µM | GST-KDM4C 2-372, H3K9me3 peptide, LANCE TR-FRET | 96,000 tested, 0.15% active;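 active = mean replicate inhibition above about 25%, with at least 55% of replicates also reaching it, limit read from the data, passing the limit was not always enough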
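Material: GST-tagged GASC-1 (JMJD2C) catalytic fragment, aa 2-372 / Quantity: enzyme final amount 10 nM / Medium: HEPES buffer, pH 7.5, plus ascorbate / Doses: one test concentration per compound / Incubation: 30 min reaction, 60 min detection, RT / Measured by: LANCE TR-FRET / Read-out: inhibition from TR-FRET ratio decrease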
Starred values were filed as active, the others as inactive; · = not tested or not shown; ! = not active in a repeat.

SMILES	Pf Dd2 growth	IDH1 R132H inh	Tcruzi prolif	GASC1 inh
O=C(Cc1ccccc1)N1CC(=O)N2[C@H](CO)[C@H](c3ccc(C#Cc4ccccc4)cc3)[C@H]2C1	-84*	·	·	0
C[C@H]1CN([C@@H](C)CO)C(=O)c2c(c3ccccc3n2C)-c2ccccc2CO[C@H]1CN(C)C(=O)c1cc(Cl)cc(Cl)c1	-88*	·	·	-2
CCC(=O)N1CC[C@@H]2[C@H]1c1cc(C#Cc3cccc(F)c3)ccc1N(C)[C@H]2CO	-48	·	101	0
COc1cccc(-c2ccc3c(c2)[C@H]2[C@H](CCN2C(=O)CC2CC2)[C@H](CO)N3C)c1	-9	·	9	2
CC(C)NC(=O)Nc1ccc2c(c1)C(=O)N([C@@H](C)CO)C[C@@H](C)[C@@H](CN(C)C(=O)CCCN(C)C)OCCCC[C@H](C)O2	24	·	13	1
C[C@@H](O)C#Cc1ccc([C@@H]2[C@@H](CO)N3CCCCN(C(=O)c4cccc(F)c4)C[C@@H]23)cc1	28	·	73	1
C/C=C/c1ccc2c(c1)[C@@H]1[C@@H](CCN1S(=O)(=O)c1ccccc1C)[C@H](CO)N2	-86*	·	·	-2
Cc1ccc(S(=O)(=O)Nc2ccc3c(c2)CC(=O)N([C@H](C)CO)C[C@H](C)[C@@H](CN(C)Cc2ccc(C(=O)Nc4ccccc4N)cc2)O3)cc1	-85*	-3	·	-1
C[C@H]1CN([C@@H](C)CO)S(=O)(=O)c2ccc(C#Cc3ccccn3)cc2O[C@H]1CN(C)C	5	-8	·	1
COc1ccc(S(=O)(=O)N(C)C[C@H]2OCCCC[C@H](C)Oc3ccc(NS(=O)(=O)c4ccc(C)cc4)cc3C(=O)N([C@@H](C)CO)C[C@H]2C)cc1	-82*	3	82	-4
O=C(NCc1ccccc1)[C@H]1[C@H](CO)[C@H]2Cn3c(cccc3=O)[C@@H]1N2	10	·	64	1
COc1ccc(S(=O)(=O)Nc2ccc3c(c2)C(=O)N([C@@H](C)CO)C[C@@H](C)[C@H](CN(C)C(=O)Nc2cccc4ccccc24)OCCCC[C@@H](C)O3)cc1	-33	0	91	-3
COc1ccc(S(=O)(=O)Nc2ccc3c(c2)C(=O)N([C@H](C)CO)C[C@H](C)[C@@H](CN(C)S(=O)(=O)c2ccc(OC)cc2)O3)cc1	-86*	1	·	2
COc1ccccc1-c1ccccc1[C@@H]1[C@@H](C#N)N(C(=O)C2CC2)[C@@H]1CO	-98*	·	·	0
COc1cccc(S(=O)(=O)Nc2ccc3c(c2)[C@@H]2C[C@H](CC(=O)O)O[C@H](CO)[C@@H]2O3)c1	2	·	·	-1
O=C(c1ccc(F)cc1)N1CC(=O)N2[C@H](CO)[C@H](c3ccc(C#Cc4ccc(F)cc4)cc3)[C@H]2C1	-91*	·	·	1
COc1ccc(CN(C)C[C@@H]2Oc3c(NC(=O)c4ccc(-c5nccs5)cc4)cccc3C(=O)N([C@H](C)CO)C[C@H]2C)cc1	-84*	·	16	-1
C[C@@H]1CCCCO[C@H](CN(C)C(=O)Nc2cccc3ccccc23)[C@@H](C)CN([C@@H](C)CO)C(=O)c2cc(NS(=O)(=O)c3ccccc3)ccc2O1	-88*	1	·	0
CC(C)NC(=O)Nc1ccc2c(c1)C(=O)N([C@@H](C)CO)C[C@H](C)[C@H](CN(C)C(=O)Nc1ccccc1)OCCCC[C@@H](C)O2	-16	3	13	0
CCCNC(=O)Nc1ccc2c(c1)C(=O)N(C)C[C@H](OC)[C@H](C)CN(CC1CCCC1)[C@H](C)CO2	·	-1	-55	0
CC(C)(C)NC(=S)N1CCSCC1	·	1	·	·
C/C=C/c1cnc2c(c1)C(=O)N([C@@H](C)CO)C[C@@H](C)[C@H](CN(C)C(=O)C1CC1)O2	40	0	-53	1
CC(C)(C)[S@](=O)N1Cc2cc(C(=O)NC3CCC3)nc(-c3cccc(Br)c3)c2[C@@H]1CCO	-85*	·	·	-2
COCC#Cc1ccc([C@H]2[C@H]3CN(S(=O)(=O)c4ccccc4C)CCCCN3[C@H]2CO)cc1	-24	·	95	-2
CCC(=O)Nc1ccc2c(c1)OC[C@H](C)N(CCC(F)(F)F)C[C@H](C)[C@H](OC)CN(C)C2=O	·	1	42	1
SMILES	Pf Dd2 growth	IDH1 R132H inh	Tcruzi prolif	GASC1 inh
COc1ccc(CN(C)C[C@@H]2OCCCC[C@@H](C)Oc3ccc(NC(=O)Nc4cccc5ccccc45)cc3C(=O)N([C@H](C)CO)C[C@H]2C)cc1	-71	0	87	·
Cc1noc(C)c1S(=O)(=O)Nc1ccc2c(c1)C(=O)N([C@H](C)CO)C[C@@H](C)[C@@H](CN(C)C(=O)Nc1ccc(F)cc1)OCCCC[C@@H](C)O2	-85*	·	81	1
Cc1ccc(S(=O)(=O)Nc2ccc3c(c2)C(=O)N([C@H](C)CO)C[C@@H](C)[C@H](CN(C)Cc2ccc(C(F)(F)F)cc2)OCCCC[C@@H](C)O3)cc1	-73	·	·	-1
C[C@@H]1CN([C@@H](C)CO)C(=O)c2cc(C#Cc3ccccc3)cnc2O[C@H]1CN(C)S(=O)(=O)c1ccccc1F	-66	0	90	·
COc1ccc(S(=O)(=O)Nc2ccc3c(c2)C(=O)N([C@@H](C)CO)C[C@@H](C)[C@@H](CN(C)S(=O)(=O)c2ccc(Cl)cc2)OCCCC[C@H](C)O3)cc1	-85*	·	92	0
Fc1ccc(-c2ccc(C3[C@@H]4CN(Cc5ccccc5)C[C@H]3N4)cc2)cc1 (stereo partly specified)	-82*!	·	·	41*!
Cc1noc(C)c1NC(=O)N(C)C[C@@H]1Oc2ccc(NC(=O)CCCCCC(=O)Nc3ccccc3N)cc2CC(=O)N([C@@H](C)CO)C[C@@H]1C	10	14	16	3
C[C@@H]1CN([C@@H](C)CO)S(=O)(=O)c2ccc(-c3cccc(C#N)c3)cc2O[C@H]1CN(C)Cc1cccc(F)c1	-84*	3	94	·
C[C@@H]1CCCCO[C@@H](CN(C)C(=O)CCCN(C)C)[C@@H](C)CN([C@H](C)CO)C(=O)c2cc(NS(=O)(=O)c3ccc(Cl)cc3)ccc2O1	49	·	4	4
CCS(=O)(=O)N1CC2(CN(Cc3ccccc3F)[C@H](CO)c3c2c2ccc(OC)cc2n3C)C1	-8	·	·	0
CN1C(=O)c2cc(NC(=O)C3CCCCC3)ccc2OC[C@@H]2O[C@@H](CC(=O)NCC3CCCCC3)CC[C@H]21	5	·	·	2
Fc1ccc(-c2ccc(C3[C@@H]4CN(Cc5cccc(F)c5)C[C@H]3N4)cc2)cc1 (stereo partly specified)	-21	·	·	2
C[C@@H]1CN([C@@H](C)CO)C(=O)c2cc(NC(=O)Nc3ccc(C(F)(F)F)cc3)ccc2O[C@@H](C)CCCCO[C@@H]1CN(C)S(=O)(=O)c1ccc(Cl)cc1	-86*	·	84	-4
